Assay results from ChEMBL document CHEMBL4312035, “Preliminary SAR and biological evaluation of potent HIV-1 protease inhibitors with pyrimidine bases as novel P2 ligands to enhance activity against DRV-resistant HIV-1 variants” (Eur J Med Chem, 2020).

What was measured:
[1] = Cytotoxicity against human 293T cells measured after 24 hrs by CCK8 assay; format: cell-based; settings: HEK-293T cells
Summary of the method: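 293T cells plated at 20 000 per well and cultured 24 h before drug addition; exposure 24 h, then CCK-8 added and absorbance read at 450 nm after 2 h at room temperature. Run in triplicate; mean ± 1 SD from three independent experiments.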

Protease = Protease (Human immunodeficiency virus 1, UniProt Q9YQ12); assay: Inhibition of HIV1 protease expressed in Escherichia coli using Arg-Glu (EDANS)-Ser-Gln-Asn-Tyr-Pro-Ile-Val-Gln-Lys(DABCYL)-Arg as substrate preincubated for 20 to 30 mins followed by substrate addition and measured for 10 mins by FRET assay
Chain of Protease (Q9YQ12 whole entry): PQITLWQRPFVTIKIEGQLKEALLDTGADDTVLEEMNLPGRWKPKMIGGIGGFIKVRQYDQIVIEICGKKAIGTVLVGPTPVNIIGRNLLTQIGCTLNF
Summary of the method: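 Recombinant HIV-1 protease, purified from E. coli. Buffer: 0.1 M sodium acetate, 1 M NaCl, 1 mM EDTA, 1 mM DTT, 2% DMSO, 1 mg/mL BSA, pH 4.7. Inhibitor dissolved in DMSO. Excitation 340 nm, emission 490 nm, recorded about 10 min. Run in triplicate; IC50 as mean ± 1 SD from three independent experiments.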

[2] = test system: Human immunodeficiency virus 1; assay: Antiviral activity against VSV-G pseudotyped HIV1 transfected in human 293T cells co-transfected with NL4-3 HIV1 supernatant infected in human SupT1 cells treated with compound for 48 hrs assessed as inhibition of viral infection at 10 uM after 48 hrs by luciferase assay (reference value: 0 %); format: functional; settings: Human immunodeficiency virus 1, 48 h
[3] = test system: Human immunodeficiency virus 1; assay: Antiviral activity against VSV-G pseudotyped HIV1 transfected in human 293T cells co-transfected with NL4-3 HIV1 supernatant infected in human SupT1 cells treated with compound for 48 hrs assessed as inhibition of viral infection at 100 nM after 48 hrs by luciferase assay (reference value: 0 %); format: functional; settings: Human immunodeficiency virus 1, 48 h
[4] = test system: Human immunodeficiency virus 1; assay: Antiviral activity against wild-type HIV1 NL4-3 infected in human SupT1 cells infected with […] after 48 hrs by luciferase reporter assay; format: functional, organism-based; settings: Human immunodeficiency virus 1, NL4-3, 48 h
[5] = test system: Human immunodeficiency virus 1; assay: Antiviral activity against darunavir-resistant HIV1 NL4-3 infected in human […] after 48 hrs by luciferase reporter assay; format: functional, organism-based; settings: Human immunodeficiency virus 1, NL4-3, 48 h
[6] = test system: Human immunodeficiency virus 1; assay: Ratio of EC50 for antiviral activity against darunavir-resistant HIV1 NL4-3 infected in human SupT1 cells infected with supernatants from virus-infected human TZM-bl cells to EC50 for antiviral activity against wild-type HIV1 NL4-3 infected in human SupT1 cells infected with supernatants from virus-infected human TZM-bl cells; format: functional

| SMILES | CC50 at 24 h [1] [nM] | IC50 (Protease) [nM] | inhibition at 10 µM [2] [%] | inhibition at 0.1 µM [3] [%] | EC50 [4] [nM] | EC50 [5] [nM] | Ratio EC50 [6] |
| --- | --- | --- | --- | --- | --- | --- | --- |
| CC(C)CN(C[C@@H](O)[C@H](Cc1ccccc1)NC(=O)Cn1ccc(N)nc1=O)S(=O)(=O)c1ccc([N+](=O)[O-])cc1 | > 100000 | 411 |  |  |  |  |  |
| CC(C)CN(C[C@@H](O)[C@H](Cc1ccccc1)NC(=O)Cn1cccnc1=O)S(=O)(=O)c1ccc(N)cc1 | > 100000 | 126 |  |  |  |  |  |
| COc1ccc(S(=O)(=O)N(CC(C)C)C[C@@H](O)[C@H](Cc2ccccc2)NC(=O)Cn2cccnc2=O)cc1 | > 100000 | 10.3 | 50.3 |  |  |  |  |
| CC(C)CN(C[C@@H](O)[C@H](Cc1ccccc1)NC(=O)Cn1cc(F)c(N)nc1=O)S(=O)(=O)c1ccc(N)cc1 | > 100000 | 105 |  |  |  |  |  |
| Cc1cn(CC(=O)N[C@@H](Cc2ccccc2)[C@H](O)CN(CC(C)C)S(=O)(=O)c2ccc(N)cc2)c(=O)[nH]c1=O | > 100000 | 19.7 | 54 |  |  |  |  |
| COc1ccc(S(=O)(=O)N(CC(C)C)C[C@@H](O)[C@H](Cc2ccccc2)NC(=O)Cn2ccc(N)nc2=O)cc1 | > 100000 | 9.04 | 33.2 |  |  |  |  |
| COc1ccc(S(=O)(=O)N(CC(C)C)C[C@@H](O)[C@H](Cc2ccccc2)NC(=O)Cn2cc(F)c(N)nc2=O)cc1 | > 100000 | 36 |  |  |  |  |  |
| CC(C)CN(C[C@@H](O)[C@H](Cc1ccccc1)NC(=O)Cn1ccc(N)nc1=O)S(=O)(=O)c1ccc(N)cc1 | > 100000 | 153 |  |  |  |  |  |
| CC(C)CN(C[C@@H](O)[C@H](Cc1ccccc1)NC(=O)Cn1cccnc1=O)S(=O)(=O)c1ccc([N+](=O)[O-])cc1 | > 100000 | 245 |  |  |  |  |  |
| CC(C)CN(C[C@@H](O)[C@H](Cc1ccccc1)NC(=O)Cn1cc(CO)c(=O)[nH]c1=O)S(=O)(=O)c1ccc(N)cc1 | > 100000 | 241 |  |  |  |  |  |
| COc1ccc(S(=O)(=O)N(CC(C)C)C[C@@H](O)[C@H](Cc2ccccc2)NC(=O)Cn2cc(F)c(=O)[nH]c2=O)cc1 | > 100000 | 1.95 | 83.2 | 51 | 1070 | 2700 | 2.52 |
| CC(C)CN(C[C@@H](O)[C@H](Cc1ccccc1)NC(=O)Cn1cc(F)c(N)nc1=O)S(=O)(=O)c1ccc([N+](=O)[O-])cc1 | > 100000 | 482 |  |  |  |  |  |
| COc1ccc(S(=O)(=O)N(CC(C)C)C[C@@H](O)[C@H](Cc2ccccc2)NC(=O)Cn2cc(C)c(=O)[nH]c2=O)cc1 | > 100000 | 2.78 | 72.7 |  | 2500 | 2870 | 1.15 |
| CC(C)CN(C[C@@H](O)[C@H](Cc1ccccc1)NC(=O)Cn1cc(CO)c(=O)[nH]c1=O)S(=O)(=O)c1ccc([N+](=O)[O-])cc1 | > 100000 | 405 |  |  |  |  |  |
| Cc1cn(CC(=O)N[C@@H](Cc2ccccc2)[C@H](O)CN(CC(C)C)S(=O)(=O)c2ccc([N+](=O)[O-])cc2)c(=O)nc1N | > 100000 | 1190 |  |  |  |  |  |
| Cc1cn(CC(=O)N[C@@H](Cc2ccccc2)[C@H](O)CN(CC(C)C)S(=O)(=O)c2ccc([N+](=O)[O-])cc2)c(=O)[nH]c1=O | > 100000 | 44.3 |  |  |  |  |  |
| CC(C)CN(C[C@@H](O)[C@H](Cc1ccccc1)NC(=O)Cn1ccc(=O)[nH]c1=O)S(=O)(=O)c1ccc(N)cc1 | > 100000 | 20.1 | 48.4 |  |  |  |  |
| CC(C)CN(C[C@@H](O)[C@H](Cc1ccccc1)NC(=O)O[C@H]1CO[C@H]2OCC[C@H]21)S(=O)(=O)c1ccc(N)cc1 | > 100000 |  | 83.2 |  | 6 | 100 |  |
| COc1ccc(S(=O)(=O)N(CC(C)C)C[C@@H](O)[C@H](Cc2ccccc2)NC(=O)Cn2cc(CO)c(=O)[nH]c2=O)cc1 | > 100000 | 9.07 | 59.8 |  |  |  |  |
| COc1ccc(S(=O)(=O)N(CC(C)C)C[C@@H](O)[C@H](Cc2ccccc2)NC(=O)Cn2ccc(=O)[nH]c2=O)cc1 | > 100000 | 2.53 | 81 | 68 | 270 | 590 | 2.19 |
| Cc1ccnc2c1NC(=O)c1cccnc1N2C1CC1 [NEVIRAPINE] |  |  |  | 76 to 77 |  |  |  |
| Cc1cn(CC(=O)N[C@@H](Cc2ccccc2)[C@H](O)CN(CC(C)C)S(=O)(=O)c2ccc(N)cc2)c(=O)nc1N | > 100000 | 375 |  |  |  |  |  |
| COc1ccc(S(=O)(=O)N(CC(C)C)C[C@@H](O)[C@H](Cc2ccccc2)NC(=O)Cn2cc(C)c(N)nc2=O)cc1 | > 100000 | 147 |  |  |  |  |  |
| CC(C)CN(C[C@@H](O)[C@H](Cc1ccccc1)NC(=O)Cn1cc(F)c(=O)[nH]c1=O)S(=O)(=O)c1ccc([N+](=O)[O-])cc1 | 32400 | 27.6 | 32.8 |  |  |  |  |
| CC(C)CN(C[C@@H](O)[C@H](Cc1ccccc1)NC(=O)Cn1ccc(=O)[nH]c1=O)S(=O)(=O)c1ccc([N+](=O)[O-])cc1 | > 100000 | 20.1 | 51 |  |  |  |  |
| CC(C)CN(C[C@@H](O)[C@H](Cc1ccccc1)NC(=O)Cn1cc(F)c(=O)[nH]c1=O)S(=O)(=O)c1ccc(N)cc1 | 8800 | 16.3 | 63 |  |  |  |  |
